{"source": "paper PMC5947295", "about": "(Clinical Pharmacology in Drug Development, 2018)", "key": {"[1]": {"assay": "Phase 1 randomized 3-period crossover relative bioavailability study, plasma PK", "type": "in vivo", "details": "both, human, po, 50 mg"}, "[2]": {"test_system": "plasma and CSF Aβ peptides", "details": "once‐weekly (70‐mg) dosing schedule; cited from earlier work"}, "Caco-2 permeability": {"assay": "Caco-2 permeability", "type": "in vitro ADME", "details": "human"}, "[3]": {"details": "cited from earlier work; for Cmax: single 150‐mg dose"}, "Caco‐2": {"test_system": "Caco‐2", "details": "cited from earlier work"}, "[4]": {"assay": "Safety and tolerability monitoring in the crossover study", "type": "in vivo, human", "details": "healthy subjects", "outline": "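Single oral 50 mg dose on days 1, 8 and 15 as 10 mL solution (5 mg/mL), tablet A or tablet B, with 7–10-day washout. Dosed after an overnight fast with 240 mL water, fasted to 4 h postdose. AEs, hematology, chemistry (ALT, AST, ALP), urinalysis, vitals, ECG, physical/neurological examination and C-SSRS were monitored throughout.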"}, "[5]": {"test_system": "plasma, cerebrospinal fluid (CSF), and brain Aβ1–40, Aβ1–42, and sAPPβ concentrations", "details": "dog; cited from earlier work"}, "[6]": {"details": "single oral dose of [14C]‐lanabecestat; cited from earlier work"}, "[7]": {"test_system": "plasma, cerebrospinal fluid (CSF), and brain Aβ1–40, Aβ1–42, and sAPPβ concentrations", "details": "mouse; cited from earlier work"}, "[8]": {"details": "elderly healthy subjects and patients with mild to moderate AD, up to 750 mg single dose or 150 mg multiple dose; cited from earlier work"}, "BACE1 [9]": {"test_system": "BACE1", "details": "in vitro; cited from earlier work"}, "plasma Aβ peptides": {"test_system": "plasma Aβ peptides", "details": "single dose at the highest dose studied, SAD study; cited from earlier work"}, "BACE1 [10]": {"test_system": "BACE1", "details": "read-out: In vitro 50% inhibitory concentration (IC50) for BACE1; cited from earlier work"}, "[11]": {"test_system": "plasma, cerebrospinal fluid (CSF), and brain Aβ1–40, Aβ1–42, and sAPPβ concentrations", "details": "guinea pig; cited from earlier work"}, "[12]": {"details": "phase 2, small number of subjects; cited from earlier work"}, "[13]": {"details": "single 50 mg dose, safety set n = 16"}}, "note": "Where two headings read alike, the source gives them in different places.", "data": [{"smiles": "CC#Cc1cncc(-c2ccc3c(c2)[C@@]2(N=C(C)C(N)=N2)[C@]2(CC[C@H](OC)CC2)C3)c1", "note": "[lanabecestat, [1r,1′R,4R]‐4‐methoxy‐5″‐methyl‐6′‐[5‐(prop‐1‐yn‐1‐yl)pyridin‐3‐yl]‐3′H‐dispiro[cyclohexane‐1,2′‐indene‐1′,2″‐imidazol]‐4″‐amine]", "values": [{"measurement": "half-life", "setting": "[1]", "result": "~16", "unit": "h"}, {"measurement": "Suppression of plasma and CSF Aβ peptides", "setting": "[2]", "result": "prolonged suppression"}, {"measurement": "Papp", "setting": "Caco-2 permeability", "result": "> 10", "unit": "×10⁻⁶ cm/s"}, {"measurement": "Cmax", "setting": "[3]; fasted", "result": 701, "unit": "ng/mL"}, {"measurement": "Cmax", "setting": "[3]; fed", "result": 499, "unit": "ng/mL"}, {"measurement": "Effect of food intake on AUC", "setting": "[3]; food intake", "result": "minimal effect"}, {"measurement": "tmax with food intake (later tmax)", "setting": "[3]; food intake", "result": "~2", "unit": "h"}, {"measurement": "Mean Caco‐2 apical‐to‐basolateral Papp permeability", "setting": "Caco‐2", "result": "34.8 × 10^‐6 cm/s"}, {"measurement": "Tolerability", "setting": "[4]; single 50 mg dose as solution or tablet", "result": "well tolerated"}, {"measurement": "Severity of adverse events", "setting": "[4]; single 50 mg dose", "result": "mild"}, {"measurement": "Subjects reporting adverse events", "setting": "[4]; single 50 mg dose, 16 subjects", "result": 37.5, "unit": "%"}, {"measurement": "Number of subjects with ≥1 TEAE", "setting": "[4]; [13]", "result": "6 (37.5) n (%)"}, {"measurement": "TEAE: Dizziness", "setting": "[4]; [13]", "result": "1 (6.3) n (%)"}, {"measurement": "TEAE: Dry skin", "setting": "[4]; [13]", "result": "2 (12.5) n (%)"}, {"measurement": "TEAE: Headache", "setting": "[4]; [13]", "result": "2 (12.5) n (%)"}, {"measurement": "TEAE: URTI", "setting": "[4]; [13]", "result": "1 (6.3) n (%)"}, {"measurement": "Changes in liver‐related clinical chemistry parameters", "setting": "[4]; single 50 mg doses", "result": "no significant changes"}, {"measurement": "Plasma, CSF and brain Aβ1–40, Aβ1–42 and sAPPβ concentrations", "setting": "[5]", "result": "robustly reduced"}, {"measurement": "Radioactive dose recovered in feces", "setting": "[6]", "result": 74, "unit": "%"}, {"measurement": "Radioactive dose recovered in urine", "setting": "[6]", "result": 25, "unit": "%"}, {"measurement": "Plasma, CSF and brain Aβ1–40, Aβ1–42 and sAPPβ concentrations", "setting": "[7]", "result": "robustly reduced"}, {"measurement": "Safety and tolerability", "setting": "[8]", "result": "no safety or tolerability concerns"}, {"measurement": "Off‐rate from BACE1, half‐life", "setting": "BACE1 [9]", "result": "approximately 9 hours"}, {"measurement": "Duration of suppression of plasma Aβ peptides", "setting": "plasma Aβ peptides", "result": "up to 3 weeks"}, {"measurement": "IC50", "setting": "BACE1 [10]", "result": 0.6, "unit": "nM"}, {"measurement": "Plasma, CSF and brain Aβ1–40, Aβ1–42 and sAPPβ concentrations", "setting": "[11]", "result": "robustly reduced"}]}, {"smiles": "NC1=N[C@@]2(c3cc(NC(=O)c4ccc(F)cn4)ccc3F)COC[C@H]2CS1", "note": "[LY2886721]", "values": [{"measurement": "Liver safety finding that terminated clinical development", "setting": "[12]", "result": "elevations in circulating liver‐enzyme activity"}]}]}
